Screening data from PubChem BioAssay.
In the library only some 2.3% were active in any assay of this set; here they are far more common.
TRPC4 agonist = opens the mouse TRPC4 cation channel; Q9QUQ5; B-score at 10 µM; actives 0.49% (n = 310,000); AID 2237; HEK293 TRPC4beta/mu-opioid, Fluo4 calcium fluorescence; active compounds read high;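 active = B-score above 5 SD of library B-scores, and initial fluorescence ratio not above library mean plus 5 SD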;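 note: positive B-score marks a calcium rise read as TRPC4 activation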
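Assay system – TRPC4beta and mu-opioid receptor HEK293 stable cells · Measured by – Fluo4 fluorescence, kinetic · Schedule – dye loading 45 min room temperature, 110 s kinetic read · Read-out – B-scored integrated calcium fluorescence ratio · Controls – buffer and maximal DAMGO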
TRPC4 potent = allosterically enhances the mouse TRPC4 cation channel | Q9QUQ5 | actives 0.42% (n = 310,000) | HEK293 TRPC4beta/mu-opioid, DAMGO EC20, Fluo-4 Ca2+ flux; active compounds read high | B-score at 10 µM;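 active = B-score of calcium response area above 5 SD of library B-scores, with initial fluorescence ratio within 5 SD of library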
TRPC6 act = activates the mouse TRPC6 cation channel; B-score at 10 µM; actives 0.13% (n = 310,000); HEK293-TRPC6 membrane potential dye fluorescence; active compounds read high; Q61143;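 active = B-score of the integrated fluorescence ratio above library mean plus 3 SD, and starting fluorescence ratio within library mean plus 5 SD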;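 note: higher score means more depolarization so channel activation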
Target sequence (Q61143 whole entry, looked up): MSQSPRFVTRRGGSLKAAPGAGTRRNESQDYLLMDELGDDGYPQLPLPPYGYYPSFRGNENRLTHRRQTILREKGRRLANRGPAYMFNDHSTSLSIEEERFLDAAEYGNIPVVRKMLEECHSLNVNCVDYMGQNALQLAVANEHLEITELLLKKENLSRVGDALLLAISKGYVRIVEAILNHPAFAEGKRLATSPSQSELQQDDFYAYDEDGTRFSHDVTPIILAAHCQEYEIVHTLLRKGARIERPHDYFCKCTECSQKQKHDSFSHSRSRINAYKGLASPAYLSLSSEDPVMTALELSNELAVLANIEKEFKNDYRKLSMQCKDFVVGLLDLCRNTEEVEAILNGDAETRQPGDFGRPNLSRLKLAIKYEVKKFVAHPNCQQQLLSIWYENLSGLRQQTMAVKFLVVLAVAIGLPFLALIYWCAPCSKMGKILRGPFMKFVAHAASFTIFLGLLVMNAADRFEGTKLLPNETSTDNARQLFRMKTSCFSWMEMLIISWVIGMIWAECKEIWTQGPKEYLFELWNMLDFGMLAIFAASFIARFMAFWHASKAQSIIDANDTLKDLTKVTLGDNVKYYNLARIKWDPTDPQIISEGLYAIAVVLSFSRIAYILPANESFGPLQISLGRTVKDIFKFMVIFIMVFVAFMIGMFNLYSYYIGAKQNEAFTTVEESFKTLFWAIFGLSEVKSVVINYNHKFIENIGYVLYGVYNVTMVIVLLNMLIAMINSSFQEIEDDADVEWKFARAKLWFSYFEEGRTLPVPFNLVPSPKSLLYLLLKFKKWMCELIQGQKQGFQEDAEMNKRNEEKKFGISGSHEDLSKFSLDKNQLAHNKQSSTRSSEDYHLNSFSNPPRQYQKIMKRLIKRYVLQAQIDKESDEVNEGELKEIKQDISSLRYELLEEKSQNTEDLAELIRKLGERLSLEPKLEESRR
TRPC6 inh = blocks the mouse TRPC6 cation channel; actives 1.1% (n = 310,000); B-score at 10 µM; AID 2553; HEK293-TRPC6, membrane potential dye, ACh-evoked depolarization; active compounds read low;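 active = B-score under library mean minus 3 SD, initial fluorescence not abnormally high, positive integrated signal ratio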;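 note: B-score derived from integrated fluorescence ratio over the kinetic read; more negative B-score means stronger inhibition of depolarization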
DNA FID counter = fluorescent intercalator displacement, NS3 helicase counter-screen; inhibition, % at 7.9 µM; actives 0.17% (n = 290,000); DNA fluorescent intercalator displacement, fluorescence; AID 1845; in the data active = inhibition above about 37%;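 note: higher means more ethidium bromide displaced from hairpin DNA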
TRPC4 block = TRPC4 (mouse) channel inhibition | HEK293 TRPC4beta/mu-opioid, DAMGO-evoked Fluo4 calcium flux; active compounds read low | B-score at 10 µM | actives 0.39% (n = 300,000);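 active = B-score over 3 SD under the library average, no early fluorescence shift, positive overall ratio signal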
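Assay system – HEK293 line stably carrying TRPC4beta and mu-opioid receptor · Doses – single dose · Detection – Fluo4 calcium-dye fluorescence, kinetic read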
TRPC4 sel inh 2 = mouse TRPC4 off-target activity of TRPC6 inhibitors, second screen; HEK293 TRPC4/MOR, membrane potential dye fluorescence; channel activated by saturating DAMGO dose; AID 2776; shares compounds with TRPC6 inh; inhibition, % at 10 µM; actives 42% (n = 920);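 active = compounds whose fluorescence signal differed from control wells by over 3 SD, either direction, in both duplicate plates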
TRPC4 spec = mouse TRPC4 off-target activity of TRPC6 inhibitors; HEK293 TRPC4/mu-opioid, membrane potential fluorescence; AID 2777; actives 61% (n = 920); shares compounds with TRPC6 inh; activity change, negative = inhibition, % at 10 µM;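 active = rise or fall in signal beyond 3 SD of buffer-only wells in both replicate plates, either sign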;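 note: integrated kinetic ratio of fluorescence range over baseline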
HEK293 MPD ctr 2-1 = second check of TRPC6 inhibitor effects in parental HEK293 cells; shares compounds with TRPC6 inh; parental HEK293 membrane potential dye fluorescence; maximal acetylcholine challenge after compound addition; signal change vs control, % at 10 µM; actives 31% (n = 920); AID 2779;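 active = membrane potential signal moving either way by over 3 SD of the maximum-effect control, in both duplicate plates, meaning non-specific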
HEK293 MPD ctr-1 = counter-screen for TRPC6 inhibitors: effect in parental HEK293 cells | shares compounds with TRPC6 inh | parental HEK293 membrane potential dye fluorescence | membrane potential signal change, % at 10 µM | actives 60% (n = 920) | AID 2780;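 active = membrane potential signal shifting up or down by more than 3 SD of buffer-only wells, on both duplicate plates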
HEK293 MPD ctr-2 = checks TRPC6 modulator effects in parental HEK293 cells. shares compounds with TRPC6 inh. membrane potential dye fluorescence. membrane potential signal change, % at 10 µM. actives 51% (n = 2,400);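 active = membrane potential signal moves up or down beyond 5 SD from buffer-only wells, on both duplicate plates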
HEK293 MPD ctr 2-2 = second counter-screen for TRPC6 modulators: effect in parental HEK293 cells. actives 14% (n = 2,400). AID 488926. inhibition, % at 10 µM. shares compounds with TRPC6 inh. membrane potential dye fluorescence; after compound, maximal acetylcholine stimulation;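 active = membrane potential signal drops by more than 5 SD from the mean control signal, in both duplicate plates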
TRPC4/MOR mod = tests whether TRPC6 modulators also affect mouse TRPC4; HEK293 TRPC4/mu-opioid, membrane potential fluorescence; shares compounds with TRPC6 inh; actives 69% (n = 2,400); percent change from control (negative = decrease, positive = increase), % at 10 µM;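 active = membrane potential signal moved up or down beyond 5 SD of buffer control wells, in both duplicate plates, actives on both sides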
TRPC4/MOR inh 2 = second selectivity test of TRPC6 modulators against mouse TRPC4 | shares compounds with TRPC6 inh | HEK293 TRPC4/mu-opioid, membrane potential dye fluorescence; stimulated with maximal-effect DAMGO | inhibition, % at 10 µM | actives 55% (n = 2,400) | AID 488928;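 active = drop in membrane potential signal beyond 5 SD of the control wells in both duplicate plates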;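 note: TRPC4 counter screen for TRPC6 hits run under conditions tuned for TRPC6 not TRPC4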
TRPC6 block conf = confirmation of mouse TRPC6 inhibitors; shares compounds with TRPC6 inh; HEK293-TRPC6, membrane potential dye, ACh-evoked depolarization; inhibition, % at 10 µM; actives 43% (n = 3,300); AID 488960;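 active = fluorescence ratio falls more than 5 SD below the full-stimulation control mean, in both duplicate runs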;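 note: integrated fluorescence ratio of peak minus minimum over baseline after agonist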
TRPC6 act confirm = confirmation of mouse TRPC6 activators | shares compounds with TRPC6 inh | HEK293-TRPC6 membrane potential dye fluorescence, FDSS | activation, % at 10 µM | actives 11% (n = 2,800) | AID 488961;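 active = ratio signal rise beyond 5 SD above unstimulated control wells' mean, seen in both duplicate runs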
A number is an active result; - = inactive; . = no result given.

SMILES	TRPC4 agonist	TRPC4 potent	TRPC6 act	TRPC6 inh	DNA FID counter	TRPC4 block	HEK293 MPD ctr-2	HEK293 MPD ctr 2-2	TRPC4/MOR mod	TRPC4/MOR inh 2	TRPC6 block conf	TRPC6 act confirm	others
CC1CCCC(C)N1CCCNC(=O)Cn1ncc2c3ccccc3n(C)c2c1=O (configuration not stated)	-	-	-	-	-	-	.	.	.	.	.	.
Cc1cccc2sc(N(CCCN(C)C)C(=O)c3ccc(Cl)s3)nc12	-	-	-	-6.61	-	-	.	.	.	.	67.3%	-	TRPC4 sel inh 2=42.5%;TRPC4 spec=-14.3%;HEK293 MPD ctr 2-1=-;HEK293 MPD ctr-1=-
CCCCn1c2ccc(C)cc2c2nnc(SCCN3CCCCC3)nc21	-	-	-	-5.8	-	-	-	-	-	66%	45%	-
C/C(=N/NC(=O)c1cc(-c2ccc(Cl)s2)[nH]n1)c1ccco1	-	-	-	-	-	-	.	.	.	.	.	.
CN1CCN(CCCNC(=O)c2ccc3c(Cl)c4c(nc3c2)CCCC4)CC1	-	-	-	-	-	-	.	.	.	.	.	.
CN(C)CCNC(=S)Nc1ccccc1Cl	-	-	-	-	-	-	.	.	.	.	.	.
O=C(Nc1ccc(F)c(Cl)c1)C1CC(=O)N(Cc2ccccc2)C1 (configuration not stated)	-	-	-	-6.1	-	-	-	-	-8.5%	-	-	-
CCOC(=O)c1cn(CC)c2cc3c(cc2c1=O)OCO3	-	-	-	-5.79	.	-	-126.0%	-	-31.5%	32.5%	-	-
c1csc(-c2nc(NCCCN3CCOCC3)c3ccccc3n2)c1	-	-	-	-7.2	61	-	-180%	-	-40%	72%	68%	-
Cc1cc2nnc(SCC(=O)NC3CCCCC3)n2c(N)n1	-	-	-	-	-	-	.	.	.	.	.	.
CCOC(=O)c1c(NC(=O)/C=C/C(=O)O)sc(C)c1-c1ccc(C(C)(C)C)cc1	-	-	14	-	-	-10	-	-	18.5%	50.0%	-	29.5%
CN(C)c1cc[n+](CC[n+]2ccc(N(C)C)cc2)cc1	-	-	-	-5.5	.	-	-234%	-	-42%	40%	52%	-
O=C(CCOc1ccccc1)OCC(=O)c1cc2ccccc2o1	-	-	-	-9.3	-	-	.	.	.	.	-	-	TRPC4 sel inh 2=-;TRPC4 spec=-;HEK293 MPD ctr 2-1=-;HEK293 MPD ctr-1=-
Clc1ccc(-c2nc(NCCCN3CCOCC3)c3ccccc3n2)cc1	-	-	-	-6.7	48	-	.	.	.	.	61%	-	TRPC4 sel inh 2=72%;TRPC4 spec=-24%;HEK293 MPD ctr 2-1=-;HEK293 MPD ctr-1=-328%
COc1ccc(-c2csc(N(CCCN(C)C)C(=O)c3ccc(F)cc3)n2)cc1	-	-	-	-	-	-	.	.	.	.	.	.
COc1ccc(C(=O)N/C(=C\c2cn(S(=O)(=O)N(C)C)c3ccccc23)C(=O)N2CCN(C)CC2)cc1	-	-	-	-	-	-	.	.	.	.	.	.
Cc1ccc2nc(C)c3c(c2c1)COC3	-	-	-	-6.3	-	-	-165%	84%	-27%	47%	44%	-
C=CCn1c(SCC(=O)N2CCOCC2)nc2sc3c(c2c1=O)CCCC3	-	-	-	-	-	-	.	.	.	.	.	.
N#Cc1cc2sc3nc4ccccc4n3c2cc1C#N	-	-	-	-	-	-	.	.	.	.	.	.
COc1ccccc1N1CCN(C(=O)CSc2nc(C)cc(=O)[nH]2)CC1	-	-	-	-6.88	-	-	.	.	.	.	-	-	TRPC4 sel inh 2=-;TRPC4 spec=-;HEK293 MPD ctr 2-1=-;HEK293 MPD ctr-1=-
COc1ccc(S(=O)(=O)N2CCOC2CNC(=O)C(=O)NCC(C)C)cc1OC (configuration not stated)	-	-	-	-	-	-	.	.	.	.	.	.
O=C(c1ccco1)N1CCN(Cc2cc(=O)c(OCc3ccc(F)cc3)co2)CC1	-	-	-	-	.	-	.	.	.	.	.	.
CCCC(C(=O)NC(C)(C)C)N(CCN1CCOCC1)C(=O)CNS(=O)(=O)c1ccccc1 (configuration not stated)	-	-	-	-	-	-	.	.	.	.	.	.
Cc1ccccc1S(=O)(=O)Cc1ccc(C(=O)NC2CCCCC2)o1	-	-	-	-	-	-	.	.	.	.	.	.
COC(=O)c1cnc(Oc2ccc(NC(=O)NC(=O)c3c(F)cccc3Cl)cc2)cc1C(F)(F)F	-	-	-	-	-	-	.	.	.	.	.	.
SMILES	TRPC4 agonist	TRPC4 potent	TRPC6 act	TRPC6 inh	DNA FID counter	TRPC4 block	HEK293 MPD ctr-2	HEK293 MPD ctr 2-2	TRPC4/MOR mod	TRPC4/MOR inh 2	TRPC6 block conf	TRPC6 act confirm	others
Cc1cc(C)n(-c2nc(NCCCN(C)C)c3c4c(sc3n2)CCCC4)n1	-	-	-	-7.1	-	-	.	.	.	.	57%	-	TRPC4 sel inh 2=66%;TRPC4 spec=-;HEK293 MPD ctr 2-1=-;HEK293 MPD ctr-1=-
COc1ccc(CNc2nc3ccccc3n2CCN2CCCCC2)c(OC)c1	-	-	-	-10	-	-	.	.	.	.	-	-	TRPC4 sel inh 2=42%;TRPC4 spec=9.3%;HEK293 MPD ctr 2-1=252%;HEK293 MPD ctr-1=7.9%
COc1cc(/C=C(\C#N)c2nc3ccccc3[nH]2)cc(OC)c1O	-	-	14	-5.3	-	-	612%	-	100%	58%	-	-
CC1CN(c2ccc([N+](=O)[O-])c(NCCOc3ccccc3)c2)CCN1 (configuration not stated)	-	-	-	-7.3	-	-	.	.	.	.	-	-	TRPC4 sel inh 2=-;TRPC4 spec=-11%;HEK293 MPD ctr 2-1=-;HEK293 MPD ctr-1=-142%
COc1cc(/C=N\Nc2nc3ccccc3[nH]2)cc(OC)c1OC	-	-	-	-	-	-	.	.	.	.	.	.
CC(C)C(NC(=O)/C=C/c1ccc(F)cc1)C(C)C	-	-	-	-6.9	-	-	.	.	.	.	-	-	TRPC4 sel inh 2=-;TRPC4 spec=-;HEK293 MPD ctr 2-1=-;HEK293 MPD ctr-1=-
